Experiments:
Cytosol aminopeptidase [1] = target: T1, Cytosol aminopeptidase (Bos taurus, UniProt P00727); experiment: Competitive inhibition of bovine LAPc using L-leucine-p-nitroanilide as substrate by spectrophotometric analysis
T1 sequence (P00727 whole entry): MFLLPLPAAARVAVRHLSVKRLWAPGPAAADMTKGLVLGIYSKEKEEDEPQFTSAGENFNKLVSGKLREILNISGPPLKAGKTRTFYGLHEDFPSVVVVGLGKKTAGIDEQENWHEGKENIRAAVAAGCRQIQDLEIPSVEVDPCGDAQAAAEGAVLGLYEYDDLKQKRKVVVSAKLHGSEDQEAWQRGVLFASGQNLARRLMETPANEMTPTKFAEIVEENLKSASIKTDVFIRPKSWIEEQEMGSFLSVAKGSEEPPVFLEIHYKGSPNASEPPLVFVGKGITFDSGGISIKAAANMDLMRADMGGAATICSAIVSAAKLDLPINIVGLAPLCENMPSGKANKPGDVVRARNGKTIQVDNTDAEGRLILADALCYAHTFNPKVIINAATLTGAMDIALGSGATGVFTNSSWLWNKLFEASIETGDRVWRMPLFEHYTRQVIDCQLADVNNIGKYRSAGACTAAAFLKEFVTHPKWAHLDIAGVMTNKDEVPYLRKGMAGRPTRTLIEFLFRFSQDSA
Outline: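 Cytosolic leucine aminopeptidase from bovine kidney, 20 Units per assay, in 0.1 M Tris–HCl pH 8.0 with 0.1 mM ZnCl2, 5 mM MnCl2 and 1 M KCl. Km for L-leucine-p-nitroanilide 2 mM. Reaction started by adding enzyme to 1 ml medium at 30 °C. p-Nitroanilide release followed continuously at 405 nm (ε = 10,800 M-1 cm-1) for initial velocities. Ki taken from Dixon plots.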

[2] = target: T2, Leukotriene A-4 hydrolase (Homo sapiens, UniProt P09960); experiment: Competitive inhibition of human recombinant LTA4H using alanine-p-nitroanilide as substrate by Dixon-plot analysis
T2 sequence (P09960 whole entry): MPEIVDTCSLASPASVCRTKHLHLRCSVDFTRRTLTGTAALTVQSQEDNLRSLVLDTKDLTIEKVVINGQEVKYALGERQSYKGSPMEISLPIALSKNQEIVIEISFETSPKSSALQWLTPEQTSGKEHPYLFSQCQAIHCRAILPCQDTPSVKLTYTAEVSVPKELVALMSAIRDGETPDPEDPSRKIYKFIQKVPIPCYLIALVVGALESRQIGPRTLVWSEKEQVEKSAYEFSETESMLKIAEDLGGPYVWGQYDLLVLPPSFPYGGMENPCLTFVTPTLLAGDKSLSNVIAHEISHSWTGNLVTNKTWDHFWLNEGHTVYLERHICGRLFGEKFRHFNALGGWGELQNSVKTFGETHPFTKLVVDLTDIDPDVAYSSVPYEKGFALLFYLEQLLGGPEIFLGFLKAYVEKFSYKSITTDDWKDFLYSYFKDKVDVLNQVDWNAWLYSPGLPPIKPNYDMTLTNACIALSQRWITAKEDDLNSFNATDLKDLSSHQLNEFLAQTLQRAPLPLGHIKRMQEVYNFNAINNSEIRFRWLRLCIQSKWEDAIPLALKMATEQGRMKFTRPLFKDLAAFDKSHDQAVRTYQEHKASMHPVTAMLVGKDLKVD
Outline: (§1)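 Human LTA4H, 5 µg per assay, in 10 mM Tris–HCl pH 7.5 with 0.1 mM KCl. Alanine-p-nitroanilide used as substrate (Km 2 mM). Enzyme added last to start the 1 ml reaction at 30 °C. Release of p-nitroanilide followed continuously at 405 nm for initial rates. Ki from Dixon plots assuming rapid-equilibrium kinetics.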

Aminopeptidase N [3] = target: T3, Aminopeptidase N (Sus scrofa, UniProt P15145); experiment: Competitive inhibition of pig APN using L-leucine-p-nitroanilide as substrate by Dixon-plot analysis
T3 sequence (P15145 whole entry): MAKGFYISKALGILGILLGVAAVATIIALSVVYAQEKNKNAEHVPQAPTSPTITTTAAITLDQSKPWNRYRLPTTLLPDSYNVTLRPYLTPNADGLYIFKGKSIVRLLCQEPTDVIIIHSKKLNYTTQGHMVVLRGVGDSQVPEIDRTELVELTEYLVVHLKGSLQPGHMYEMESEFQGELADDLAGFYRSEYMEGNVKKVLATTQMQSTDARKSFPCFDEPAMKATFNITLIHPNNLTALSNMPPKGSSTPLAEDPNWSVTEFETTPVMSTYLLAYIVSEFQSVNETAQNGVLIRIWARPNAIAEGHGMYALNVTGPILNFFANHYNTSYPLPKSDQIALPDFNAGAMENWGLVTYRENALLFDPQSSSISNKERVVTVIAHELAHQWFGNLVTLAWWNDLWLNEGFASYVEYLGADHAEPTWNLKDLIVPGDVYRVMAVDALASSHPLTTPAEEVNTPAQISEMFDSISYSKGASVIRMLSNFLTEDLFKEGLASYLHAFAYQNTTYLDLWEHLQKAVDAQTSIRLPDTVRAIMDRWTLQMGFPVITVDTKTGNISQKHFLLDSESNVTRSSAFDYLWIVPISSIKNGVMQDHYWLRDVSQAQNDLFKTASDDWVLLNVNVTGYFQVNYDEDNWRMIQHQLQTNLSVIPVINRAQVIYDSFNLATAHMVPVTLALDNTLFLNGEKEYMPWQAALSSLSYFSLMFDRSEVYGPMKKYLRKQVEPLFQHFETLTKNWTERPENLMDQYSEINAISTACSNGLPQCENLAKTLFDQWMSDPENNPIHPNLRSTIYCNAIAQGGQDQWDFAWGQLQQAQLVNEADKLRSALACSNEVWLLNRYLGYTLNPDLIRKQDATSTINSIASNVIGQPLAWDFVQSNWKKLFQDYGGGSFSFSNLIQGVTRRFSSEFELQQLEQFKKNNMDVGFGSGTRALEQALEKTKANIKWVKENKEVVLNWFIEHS

[4] = target: T2, Leukotriene A-4 hydrolase; experiment: Competitive inhibition of human recombinant LTA4H using alanine-p-nitroanilide as substrate by spectrophotometric analysis; outline: as §1
Aminopeptidase N [5] = target: Aminopeptidase N (Homo sapiens, UniProt P15144)
Chain of Aminopeptidase N (Homo sapiens, UniProt P15144) (P15144 whole entry): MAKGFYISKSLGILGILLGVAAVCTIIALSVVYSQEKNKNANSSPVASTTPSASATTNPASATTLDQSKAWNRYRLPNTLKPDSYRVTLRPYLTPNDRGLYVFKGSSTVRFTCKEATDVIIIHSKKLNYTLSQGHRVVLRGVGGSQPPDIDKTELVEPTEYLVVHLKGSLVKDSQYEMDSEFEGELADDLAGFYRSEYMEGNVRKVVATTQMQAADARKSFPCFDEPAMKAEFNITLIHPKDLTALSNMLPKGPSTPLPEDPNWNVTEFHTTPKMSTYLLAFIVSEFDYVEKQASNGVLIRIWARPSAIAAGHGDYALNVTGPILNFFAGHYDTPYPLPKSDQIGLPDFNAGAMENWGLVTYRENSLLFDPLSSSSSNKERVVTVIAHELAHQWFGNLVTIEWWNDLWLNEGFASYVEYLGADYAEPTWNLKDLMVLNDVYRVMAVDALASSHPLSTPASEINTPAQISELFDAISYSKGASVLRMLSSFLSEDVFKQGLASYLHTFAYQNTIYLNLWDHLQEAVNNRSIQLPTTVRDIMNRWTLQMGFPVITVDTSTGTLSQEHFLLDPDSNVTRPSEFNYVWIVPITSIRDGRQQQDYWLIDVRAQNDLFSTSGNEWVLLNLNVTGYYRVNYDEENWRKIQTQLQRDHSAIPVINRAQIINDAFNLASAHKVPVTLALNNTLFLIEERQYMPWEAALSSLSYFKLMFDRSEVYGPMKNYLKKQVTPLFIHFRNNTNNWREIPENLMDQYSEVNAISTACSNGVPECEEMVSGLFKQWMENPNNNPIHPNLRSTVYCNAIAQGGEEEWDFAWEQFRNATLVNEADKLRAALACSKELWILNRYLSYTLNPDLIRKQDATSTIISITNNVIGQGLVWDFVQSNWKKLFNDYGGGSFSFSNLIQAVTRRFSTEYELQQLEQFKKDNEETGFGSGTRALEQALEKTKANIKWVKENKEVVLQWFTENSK

Cytosol aminopeptidase [6] = target: T1, Cytosol aminopeptidase; experiment: Competitive inhibition of bovine LAPc using L-leucine-p-nitroanilide as substrate by Dixon-plot analysis
Aminopeptidase N [7] = target: T3, Aminopeptidase N; experiment: Competitive inhibition of pig APN using L-leucine-p-nitroanilide as substrate by spectrophotometric analysis
Outline: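 Porcine kidney aminopeptidase-N, 1 mUnit per assay, in 0.02 M Tris–HCl pH 7.5 at 30 °C. L-Leucine-p-nitroanilide substrate, Km 0.2 mM. Enzyme addition starts the reaction. Continuous 405 nm read of p-nitroanilide release. Ki from Dixon plots for rapid-equilibrium inhibitors. For slow-binding inhibitors, progress curves were run with 3 nM enzyme and substrate at Km, steady state reached after 1.5 h, and Ki taken from Morrison plots.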

Row | Ki (Cytosol aminopeptidase [1]) | Ki [2] | Ki (Aminopeptidase N [3]) | Ki [4] | Ki (Cytosol aminopeptidase [6]) | Ki (Aminopeptidase N [7]) | SMILES | Ki (Aminopeptidase N [5])
1 | > 1000 µM | – | – | – | – | – | NC1Cc2ccccc2CC1=O (stereo not given) | –
2 | – | 380 µM | 80 µM | – | – | – | N[C@H]1CCc2ccccc2/C(=C/c2ccccc2)C1=O | –
3 | > 100 µM | – | 13 µM | > 100 µM | – | – | N[C@H]1CCc2ccccc2[C@@H](Cc2ccccc2)C1=O (racemic) | –
4 | > 100 µM | – | 12 µM | > 100 µM | – | – | N[C@H]1CCc2ccccc2[C@@H](CCCc2ccccc2)C1=O (racemic) | –
5 | > 1000 µM | – | 0.3 µM | > 1000 µM | – | – | N[C@H]1CCc2ccccc2[C@H](F)C1=O (racemic) | –
6 | – | – | – | > 100 µM | 40 µM | 0.083 µM | N[C@H]1CCc2ccccc2[C@H](SCc2ccccc2)C1=O (racemic) | –
7 | > 100 µM | – | – | > 100 µM | – | 0.06 µM | N[C@H]1CCc2ccccc2[C@H](Sc2ccccc2)C1=O (racemic) | –
8 | > 100 µM | – | – | > 100 µM | – | 0.06 µM | N[C@H]1CCc2ccccc2[C@@H](Sc2ccccc2)C1=O (racemic) | –
9 | – | 470 µM | 88 µM | – | – | – | N[C@H]1CCc2ccccc2[C@H](CCc2ccccc2)C1=O (racemic) | –
10 | > 100 µM | – | 22 µM | > 100 µM | – | – | N[C@H]1CCc2ccccc2[C@@H](CCc2ccccc2)C1=O (racemic) | –

Row | SMILES | Ki (Cytosol aminopeptidase [1]) | Ki [2] | Ki (Aminopeptidase N [3]) | Ki [4] | Ki (Cytosol aminopeptidase [6]) | Ki (Aminopeptidase N [7]) | Ki (Aminopeptidase N [5])
11 | N[C@H]1CCc2ccccc2CC1=O | > 1000 µM | – | 1 µM | > 1000 µM | – | – | 1 µM

Source: ChEMBL document CHEMBL2177052, “Rapid and efficient synthesis of a novel series of substituted aminobenzosuberone derivatives as potent, selective, non-peptidic neutral aminopeptidase inhibitors” (Bioorg Med Chem, 2012)
